# Experimental data from ChEMBL document CHEMBL3808334, “Synthesis and in vitro evaluation of novel triazine analogues as anticancer agents and their interaction studies with bovine serum albumin” (Eur J Med Chem, 2016).
# What was measured:
# Format in all cases: functional
# [1] = Growth inhibition of human TK10 cells assessed as cell growth at 10^-4 M incubated for 48 hrs by sulforhodamine B assay; details: TK-10, 48 h, read-out: Activity
# [2] = Growth inhibition of human Hs 578T cells assessed as cell growth at 10^-4 M incubated for 48 hrs by sulforhodamine B assay; details: read-out: Activity
# [3] = Growth inhibition of human COLO205 cells incubated for 48 hrs by sulforhodamine B assay; details: COLO 205, 48 h
# How it was run: (§1)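 Cells seeded at 5,000–40,000/well according to doubling time and preincubated 24 h at 37 °C, 5% CO2. Time-zero plates were TCA-fixed. DMSO concentrate was diluted in medium with 50 µg/ml gentamicin to give five concentrations (10-fold or ½ log steps), then exposed 48 h. Cells were TCA-fixed, stained with 0.4% SRB and read at 515 nm. Percent growth was taken against time-zero and control; GI50, TGI and LC50 derived.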
# [4] = Growth inhibition of human HCT116 cells incubated for 48 hrs by sulforhodamine B assay; details: HCT-116, 48 h; how it was run: as §1
# [5] = Growth inhibition of human SF268 cells incubated for 48 hrs by sulforhodamine B assay; details: SF-268, 48 h
# How it was run: (§2)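 Cells were plated at 5,000–40,000 per well according to doubling time and preincubated 24 h at 37 °C in 5% CO2; time-zero plates were then TCA-fixed. Five concentrations (10-fold or ½-log dilutions, DMSO stock) were incubated 48 h. Cells were TCA-fixed, stained with 0.4% SRB and read at 515 nm. GI50 was taken where [(Ti−Tz)/(C−Tz)]×100 = 50.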
# Malme-3M [6] = assay: Growth inhibition of human MALME-3M cells incubated for 48 hrs by sulforhodamine B assay; how it was run: as §2
# [7] = Growth inhibition of human OVCAR8 cells assessed as cell growth at 10^-8 M incubated for 48 hrs by sulforhodamine B assay; details: OVCAR-8, 48 h, read-out: Activity
# NCI/ADR-RES = assay: Growth inhibition of human NCI/ADR-RES cells assessed as cell growth at 10^-5 M incubated for 48 hrs by sulforhodamine B assay; details: read-out: Activity
# ACHN [8] = assay: Growth inhibition of human ACHN cells assessed as cell growth at 10^-8 M incubated for 48 hrs by sulforhodamine B assay; details: read-out: Activity
# How it was run: (§3)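 Five-dose assay: five concentrations from 10-fold or ½-log serial dilutions. Cells are plated at 5,000–40,000 per well according to doubling time, grown 24 h, then exposed 48 h at 37 °C, 5% CO₂. Fixed with cold 50% TCA (final addition) for 60 min at 4 °C and stained with 0.4% SRB in 1% acetic acid. Bound dye is solubilized in 10 mM Tris base and read at 515 nm. GI₅₀ is where [(Ti−Tz)/(C−Tz)]×100 = 50, with a time-zero plate as Tz.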
# [9] = Growth inhibition of human COLO205 cells assessed as cell growth at 10^-7 M incubated for 48 hrs by sulforhodamine B assay; details: COLO 205, 48 h, read-out: Activity; how it was run: as §1
# [10] = Growth inhibition of human PC3 cells assessed as cell growth at 10^-5 M incubated for 48 hrs by sulforhodamine B assay; details: PC-3, 48 h, read-out: Activity
# [11] = Growth inhibition of human MOLT4 cells assessed as cell growth at 10^-4 M incubated for 48 hrs by sulforhodamine B assay; details: MOLT-4, 48 h, read-out: Activity
# NCI-H226 [12] = assay: Growth inhibition of human NCI-H226 cells assessed as cell growth at 10^-4 M incubated for 48 hrs by sulforhodamine B assay; details: NCI-H226, 48 h, read-out: Activity
# [13] = Growth inhibition of human LOXIMVI cells assessed as cell growth at 10^-7 M incubated for 48 hrs by sulforhodamine B assay; details: LOX IMVI, read-out: Activity
# Malme-3M [14] = assay: Growth inhibition of human MALME-3M cells assessed as cell growth at 10^-7 M incubated for 48 hrs by sulforhodamine B assay; details: read-out: Activity
# MDA-MB-435 [15] = assay: Growth inhibition of human MDA-MB-435 cells assessed as cell growth at 10^-7 M incubated for 48 hrs by sulforhodamine B assay; details: MDA-MB-435, 48 h, read-out: Activity
# SK-MEL-2 = assay: Growth inhibition of human SK-MEL-2 cells assessed as cell growth at 10^-7 M incubated for 48 hrs by sulforhodamine B assay; details: SK-MEL-2, 48 h, read-out: Activity
# [16] = Growth inhibition of human RXF393 cells assessed as cell growth at 10^-7 M incubated for 48 hrs by sulforhodamine B assay; details: RXF 393, 48 h, read-out: Activity
# A549 = assay: Growth inhibition of human A549/ATCC cells assessed as cell growth at 10^-6 M incubated for 48 hrs by sulforhodamine B assay; details: A549, 48 h, read-out: Activity; how it was run: as §3
# NCI-H226 [17] = assay: Growth inhibition of human NCI-H226 cells assessed as cell growth at 10^-6 M incubated for 48 hrs by sulforhodamine B assay; details: NCI-H226, 48 h, read-out: Activity
# MDA-MB-435 [18] = assay: Growth inhibition of human MDA-MB-435 cells assessed as cell growth at 10^-6 M incubated for 48 hrs by sulforhodamine B assay; details: MDA-MB-435, 48 h, read-out: Activity
# SK-MEL-28 = assay: Growth inhibition of human SK-MEL-28 cells assessed as cell growth at 10^-6 M incubated for 48 hrs by sulforhodamine B assay; details: SK-MEL-28, 48 h, read-out: Activity
# SK-MEL-5 = assay: Growth inhibition of human SK-MEL-5 cells assessed as cell growth at 10^-6 M incubated for 48 hrs by sulforhodamine B assay; details: SK-MEL-5, 48 h, read-out: Activity
# ACHN [19] = assay: Growth inhibition of human ACHN cells assessed as cell growth at 10^-6 M incubated for 48 hrs by sulforhodamine B assay; details: read-out: Activity; how it was run: as §3
# [20] = Growth inhibition of human DU145 cells assessed as cell growth at 10^-6 M incubated for 48 hrs by sulforhodamine B assay; details: DU-145, 48 h, read-out: Activity; how it was run: as §1
# [21] = Growth inhibition of human HL-60(TB) cells assessed as cell growth at 10 uM incubated for 48 hrs by sulforhodamine B assay; details: HL-60, 48 h, read-out: Activity
# [22] = Growth inhibition of human MOLT4 cells assessed as cell growth at 10 uM incubated for 48 hrs by sulforhodamine B assay; details: MOLT-4, 48 h, read-out: Activity
# [23] = read-out: LC50 (the source's name)
# [24] = read-out: pLC50 (the source's name) (converted)
structure (smiles),measurement,setting,value
Fc1ccc(-c2nc(Nc3ccc(-c4nc5ccccc5[nH]4)cc3)nc(N3CCOCC3)n2)cc1,growth at 100 µM,[1],-27%
same,growth at 100 µM,[2],-3%
same,GI50,[3]; read-out: GI50,1.92 µM
same,LC50,[3]; read-out: LC50,9.23 µM
same,TGI,[3]; read-out: TGI,4.21 µM
same,GI50,[3]; read-out: pGI50 (converted),1.91 µM
same,LC50,[3]; read-out: pLC50 (converted),9.33 µM
same,TGI,[3]; read-out: pTGI (converted),4.17 µM
same,GI50,[4]; read-out: GI50,1.9 µM
same,CC50,[4]; [23],6.56 µM
same,TGI,[4]; read-out: TGI,3.53 µM
same,GI50,[4]; read-out: pGI50 (converted),1.91 µM
same,CC50,[4]; [24],6.61 µM
same,TGI,[4]; read-out: pTGI (converted),3.55 µM
same,GI50,[5]; read-out: GI50,2.82 µM
same,CC50,[5]; [23],> 100 µM
same,TGI,[5]; read-out: TGI,26.5 µM
same,GI50,[5]; read-out: pGI50 (converted),2.82 µM
same,CC50,[5]; [24],> 100 µM
same,TGI,[5]; read-out: pTGI (converted),26.3 µM
same,GI50,Malme-3M [6]; read-out: GI50,2.05 µM
same,CC50,Malme-3M [6]; [23],7.63 µM
same,TGI,Malme-3M [6]; read-out: TGI,3.95 µM
same,GI50,Malme-3M [6]; read-out: pGI50 (converted),2.04 µM
same,CC50,Malme-3M [6]; [24],7.59 µM
same,TGI,Malme-3M [6]; read-out: pTGI (converted),3.98 µM
same,growth at 0.01 µM,[7],101%
same,growth at 10 µM,NCI/ADR-RES,10%
same,growth at 0.01 µM,ACHN [8],100%
same,growth at 0.1 µM,[9],99%
same,growth at 10 µM,[10],-20%
same,growth at 100 µM,[11],-33%
same,growth at 100 µM,NCI-H226 [12],-50%
same,growth at 0.1 µM,[13],95%
same,growth at 0.1 µM,Malme-3M [14],95%
same,growth at 0.1 µM,MDA-MB-435 [15],102%
same,growth at 0.1 µM,SK-MEL-2,101%
same,growth at 0.1 µM,[16],100%
same,growth at 1 µM,A549,99%
same,growth at 1 µM,NCI-H226 [17],113%
same,growth at 1 µM,MDA-MB-435 [18],95%
same,growth at 1 µM,SK-MEL-28,84%
same,growth at 1 µM,SK-MEL-5,97%
same,growth at 1 µM,ACHN [19],82%
same,growth at 1 µM,[20],98%
same,growth at 10 µM,[21],-46%
same,growth at 10 µM,[22],1.78%
c1ccc(-c2nc(Nc3ccc(-c4nc5ccccc5[nH]4)cc3)nc(N3CCOCC3)n2)cc1,growth at 100 µM,[1],-94%
same,growth at 100 µM,[2],-43%
same,GI50,[3]; read-out: GI50,1.41 µM
same,LC50,[3]; read-out: LC50,6.92 µM
same,TGI,[3]; read-out: TGI,3.13 µM
same,GI50,[3]; read-out: pGI50 (converted),1.41 µM
same,LC50,[3]; read-out: pLC50 (converted),6.92 µM
same,TGI,[3]; read-out: pTGI (converted),3.16 µM
same,GI50,[4]; read-out: GI50,0.394 µM
same,CC50,[4]; [23],7.18 µM
same,TGI,[4]; read-out: TGI,1.62 µM
same,GI50,[4]; read-out: pGI50 (converted),0.398 µM
same,CC50,[4]; [24],7.24 µM
same,TGI,[4]; read-out: pTGI (converted),1.62 µM
same,GI50,[5]; read-out: GI50,1.64 µM
same,CC50,[5]; [23],6.39 µM
same,TGI,[5]; read-out: TGI,3.24 µM
same,GI50,[5]; read-out: pGI50 (converted),1.62 µM
same,CC50,[5]; [24],6.46 µM
same,TGI,[5]; read-out: pTGI (converted),3.24 µM
same,GI50,Malme-3M [6]; read-out: GI50,2 µM
same,CC50,Malme-3M [6]; [23],7.42 µM
same,TGI,Malme-3M [6]; read-out: TGI,3.85 µM
same,GI50,Malme-3M [6]; read-out: pGI50 (converted),2 µM
same,CC50,Malme-3M [6]; [24],7.41 µM
same,TGI,Malme-3M [6]; read-out: pTGI (converted),3.89 µM
same,growth at 0.01 µM,[7],101%
same,growth at 10 µM,NCI/ADR-RES,-28%
same,growth at 0.01 µM,ACHN [8],96%
same,growth at 0.1 µM,[9],91%
same,growth at 10 µM,[10],-72%
same,growth at 100 µM,[11],-52%
same,growth at 100 µM,NCI-H226 [12],-59%
same,growth at 0.1 µM,[13],96%
same,growth at 0.1 µM,Malme-3M [14],131%
same,growth at 0.1 µM,MDA-MB-435 [15],101%
same,growth at 0.1 µM,SK-MEL-2,101%
same,growth at 0.1 µM,[16],96%
same,growth at 1 µM,A549,96%
same,growth at 1 µM,NCI-H226 [17],117%
same,growth at 1 µM,MDA-MB-435 [18],96%
same,growth at 1 µM,SK-MEL-28,82%
same,growth at 1 µM,SK-MEL-5,92%
same,growth at 1 µM,ACHN [19],64%
same,growth at 1 µM,[20],63%
same,growth at 10 µM,[21],-32.7%
same,growth at 10 µM,[22],-37.8%
